The source of these data is ChEMBL document CHEMBL1147950, “Polyphenols based on isoflavones as inhibitors of Helicobacter pylori urease” (Bioorg Med Chem, 2007).

“And” between values parts separate entries of the source, which are not always exact repeats. Equal entries are not always repeated. Where only a bound is given, the exact number is not on record here.

The target in assay [1] is Urease subunit alpha/Urease subunit beta (Helicobacter pylori (strain ATCC 700392 / 26695) (Campylobacterpylori)) (UniProt P69996+P14916). Nature of the assay: Inhibition of Helicobacter pylori ATCC 43504 urease at 400 ug/mL after 3 hrs pre-incubation. In short, it runs like this:
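Urease from H. pylori ATCC 43504 cultured 24 h at 37 °C in brucella broth with 10% heat-inactivated horse serum, microaerobic (5% O2, 10% CO2, 85% N2). 4 U enzyme preincubated with test compound 3 h at room temperature. Activity read as ammonia production by the indophenol method; percent inhibition recorded.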

For assay [2], the target named is T1, Urease subunit alpha/Urease subunit beta (Helicobacter pylori (strain ATCC 700392 / 26695) (Campylobacterpylori), UniProt P69996). Nature of the assay: Inhibition of Helicobacter pylori ATCC 43504 urease after 3 hrs pre-incubation. In short, it runs like this:
(§1)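 Urease source: H. pylori ATCC 43504 grown 24 h at 37 °C, microaerobic (5% O2, 10% CO2, 85% N2), in brucella broth with 10% heat-inactivated horse serum. Enzyme (4 U) preincubated with test compound 3 h at room temperature. Ammonia production read by the indophenol method. IC50 values from triplicate measurements, reported as mean ± SD.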

Assay [3] addresses T1, Urease subunit alpha/Urease subunit beta. Nature of the assay: Inhibition of Helicobacter pylori ATCC 43504 urease in presence of 0.4 mM 2-mercaptoethanol after 3 hrs pre-incubation. The gist of the method: as §1
The target is the same in assay [4]. Nature of the assay: Inhibition of Helicobacter pylori ATCC 43504 urease in presence of 0.4 mM dithiothreitol after 3 hrs pre-incubation. The gist of the method: as §1

Urease subunit alpha/Urease subunit beta (Helicobacter pylori (strain ATCC 700392 / 26695) (Campylobacterpylori)), sequence (P14916 whole entry, looked up): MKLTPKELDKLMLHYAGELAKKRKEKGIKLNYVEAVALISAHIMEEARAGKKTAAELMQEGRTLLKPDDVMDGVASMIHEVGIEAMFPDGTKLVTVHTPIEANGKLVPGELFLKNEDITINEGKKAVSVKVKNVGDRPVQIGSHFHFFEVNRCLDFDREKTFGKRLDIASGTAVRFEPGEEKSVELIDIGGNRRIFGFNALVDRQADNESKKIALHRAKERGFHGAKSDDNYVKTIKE
Urease subunit alpha/Urease subunit beta (Helicobacter pylori (strain ATCC 700392 / 26695) (Campylobacterpylori)), sequence (P69996 whole entry, looked up): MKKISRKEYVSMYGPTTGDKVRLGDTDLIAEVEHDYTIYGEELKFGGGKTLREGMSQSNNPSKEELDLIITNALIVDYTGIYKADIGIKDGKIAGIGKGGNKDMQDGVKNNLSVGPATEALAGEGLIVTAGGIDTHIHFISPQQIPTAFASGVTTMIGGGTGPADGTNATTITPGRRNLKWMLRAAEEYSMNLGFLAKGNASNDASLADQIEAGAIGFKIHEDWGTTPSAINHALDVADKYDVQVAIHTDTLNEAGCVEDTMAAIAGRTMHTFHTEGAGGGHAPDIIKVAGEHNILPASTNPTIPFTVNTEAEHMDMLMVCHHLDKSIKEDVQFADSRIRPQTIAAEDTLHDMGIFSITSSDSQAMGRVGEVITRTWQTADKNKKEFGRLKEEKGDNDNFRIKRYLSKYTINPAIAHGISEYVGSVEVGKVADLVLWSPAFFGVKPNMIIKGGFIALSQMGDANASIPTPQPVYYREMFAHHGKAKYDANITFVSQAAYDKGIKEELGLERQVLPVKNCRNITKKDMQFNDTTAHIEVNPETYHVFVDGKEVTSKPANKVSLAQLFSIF
T1 sequence (P69996 whole entry): as the sequence (P69996 whole entry, looked up) above
T1 sequence (P14916 whole entry, further chain): as the sequence (P14916 whole entry, looked up) above

As to `O=C(Cc1ccc(O)cc1)c1ccc(O)cc1O`, the inhibition (in general, the change of the read-out against control, counted positive when it falls) in assay [1] amounted to 16%. The same measure, in the same setting: for `COc1ccc(CC(O)c2ccc(OC)c(OC)c2O)cc1` (configuration not stated) the value was 42%; for `COc1ccc(CC(=O)c2ccc(O)c(O)c2O)cc1`, 44%. `CC(=O)NO` [ACETOHYDROXAMIC ACID]: the half-inhibitory concentration (IC50) (as a rule, the midpoint of a concentration-inhibition curve) in assay [2] was found to be 17 µM; in assay [3] it was 19 µM; in assay [4] it was 18 µM.

The compound `CC(=O)c1ccc(O)cc1O` yielded an inhibition in assay [1] of 14%. As for `COc1c(O)cc(O)c2c(=O)c(-c3ccc(O)cc3)coc12`, the inhibition in assay [1] is 23% and 36%. `Oc1ccc(CCc2ccc(O)c(O)c2O)cc1` came in with an inhibition in assay [1] of 94.5%. Also, the IC50 in assay [2] worked out at 30 µM; in assay [3], 71 µM; in assay [4], 53 µM. On to `COc1c(O)cc(O)c(C(=O)Cc2ccc(O)cc2)c1O`, for which, in assay [1], the inhibition was found to be 17%.

For `O=C(Cc1ccc(O)cc1)c1ccc(O)c(O)c1O`, the inhibition in assay [1] turned out to be 51%. Turning to `O=C(Cc1ccc(O)cc1)c1ccc(O)c(O)c1`, the inhibition in assay [1] worked out at 39%. For the compound `CC(=O)c1ccc(O)c(O)c1O`, the inhibition in assay [1] came out at 38%.

Turning to `O=c1c(-c2ccc(O)cc2)coc2c(O)c(O)ccc12`, the inhibition in assay [1] turned out to be 81.7%. Moreover, the figures for the half-maximal inhibitory concentration (IC50) in assay [2], in assay [3] and in assay [4] were 140 µM, more than 1480 µM and more than 1480 µM, respectively.

With `COc1ccc(CC(=O)c2ccc(O)cc2O)cc1`, the inhibition in assay [1] came to 14%.

As to `CC(=O)c1ccc(O)c(O)c1`, the inhibition in assay [1] stood at 41%.
